Article PMC2782447 (Apoptosis : an international journal on programmed cell …, 2008)
The star is where a group is joined. pNA = O=[N+]([O-])c1ccc(N*)cc1

What was measured:
caspase-7 [1] = target: T1, caspase-7 (Homo sapiens, UniProt P55210); assay: Crystal structure of caspase-7/LDESD; type: binding; settings: crystal structure caspase-7/LDESD, 2.45 Å, PDB 3EDR
T1 sequence (P55210 24-198 limits assumed): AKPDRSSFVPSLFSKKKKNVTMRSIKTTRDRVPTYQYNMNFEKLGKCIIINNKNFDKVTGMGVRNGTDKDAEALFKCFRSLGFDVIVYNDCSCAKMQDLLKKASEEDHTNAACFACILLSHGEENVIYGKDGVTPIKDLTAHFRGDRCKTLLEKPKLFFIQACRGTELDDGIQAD
T1 sequence (P55210 207-303 limits assumed): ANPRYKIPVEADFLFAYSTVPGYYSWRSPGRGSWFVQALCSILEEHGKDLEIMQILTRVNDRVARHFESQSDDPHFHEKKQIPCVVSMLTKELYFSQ

caspase-3 [2] = target: T2, caspase-3 (Homo sapiens, UniProt P42574); assay: Crystal structure of caspase-3/LDESD; type: binding; settings: crystal structure caspase-3/LDESD, 1.61 Å, PDB 3EDQ
T2 sequence (P42574 29-175 limits assumed): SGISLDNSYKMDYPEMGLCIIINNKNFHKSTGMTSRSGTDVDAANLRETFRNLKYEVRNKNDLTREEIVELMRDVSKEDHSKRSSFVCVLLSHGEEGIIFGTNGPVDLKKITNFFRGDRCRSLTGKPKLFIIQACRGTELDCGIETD
T2 sequence (P42574 176-277 limits assumed): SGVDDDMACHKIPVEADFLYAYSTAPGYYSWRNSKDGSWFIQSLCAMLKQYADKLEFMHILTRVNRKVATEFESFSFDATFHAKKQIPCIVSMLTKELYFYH

caspase-3 [3] = target: T2, caspase-3; assay: Colorimetric substrate hydrolysis by caspase-3; type: biochemical; settings: for Relative kcat/Km (relative activity): relative to DEVD = 100%, caspase-3, pH 7.5
caspase-7 [4] = target: T1, caspase-7; assay: Colorimetric substrate hydrolysis by caspase-7; type: biochemical; settings: relative to DEVD = 100%; caspase-7, pH 7.5
caspase-6 = target: T3, caspase-6 (Homo sapiens, UniProt P55212); assay: Colorimetric substrate hydrolysis by caspase-6; type: biochemical; settings: for kcat/Km: 50 mM HEPES, pH 7.25, 100 mM NaCl, 10% sucrose, 0.1% CHAPS, 405 nm, triplicate; for Relative kcat/Km (relative activity): relative to DEVD = 100%
T3 sequence (P55212 25-179 limits assumed): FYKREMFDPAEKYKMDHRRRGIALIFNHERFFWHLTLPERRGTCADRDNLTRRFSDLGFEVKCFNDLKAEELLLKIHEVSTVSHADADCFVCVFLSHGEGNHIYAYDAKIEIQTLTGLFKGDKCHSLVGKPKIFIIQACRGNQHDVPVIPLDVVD
T3 sequence (P55212 194-293 limits assumed): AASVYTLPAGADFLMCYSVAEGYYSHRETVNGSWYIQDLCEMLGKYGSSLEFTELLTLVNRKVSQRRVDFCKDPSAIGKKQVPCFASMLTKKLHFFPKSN
In short: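 It was purified by Ni-NTA and S-100 gel filtration and self-processed into active subunits. Assays used 50 mM HEPES pH 7.25, 100 mM NaCl, 10% sucrose, 0.1% CHAPS, with pNA substrates at varied concentrations, A405, in triplicate.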

caspase-8 = caspase-8 (Homo sapiens, UniProt Q14790); assay: Colorimetric substrate hydrolysis by caspase-8; type: biochemical; settings: relative to DEVD = 100%; caspase-8, pH 7.5
caspase-8, sequence (Q14790 217-374 limits assumed): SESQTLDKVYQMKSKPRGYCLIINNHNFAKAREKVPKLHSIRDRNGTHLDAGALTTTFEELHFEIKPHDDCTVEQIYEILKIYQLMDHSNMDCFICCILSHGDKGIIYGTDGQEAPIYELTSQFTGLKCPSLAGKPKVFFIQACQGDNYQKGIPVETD
caspase-8, sequence (Q14790 385-479 limits assumed): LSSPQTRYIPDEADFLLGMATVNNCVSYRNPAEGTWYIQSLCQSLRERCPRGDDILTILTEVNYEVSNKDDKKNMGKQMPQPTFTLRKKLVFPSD

| Substance | covalent binding mode (active site cysteine with aldehyde) (caspase-7 [1]) | covalent binding mode (active site cysteine with aldehyde) (caspase-3 [2]) | increased hydrolysis relative to DEVD (caspase-3 [3]; caspase-3, increase over DEVD) [%] | Relative kcat/Km (relative activity) (caspase-3 [3]) [%] | Relative kcat/Km (relative activity) (caspase-7 [4]) [%] | kcat/Km (caspase-6) [min^−1μM^−1] | Relative kcat/Km (relative activity) (caspase-6; caspase-6, pH 7.25) [%] | Relative kcat/Km (relative activity) (caspase-8) [%] | activity of QDEVD compared with DEVD, in words (caspase-3 [3]; caspase-3) | substrate preference, in words (caspase-6; caspase-6, polar P5) | kcat/Km fold higher than DEVD (caspase-6; LEHD versus DEVD, caspase-6, pH 7.25) [fold] |
| --- | --- | --- | --- | --- | --- | --- | --- | --- | --- | --- | --- |
| Ac-LDESD-aldehyde | forms a hemithioacetal bond with the aldehyde group of the inhibitor | forms a hemithioacetal bond with the aldehyde group of the inhibitor | – | – | – | – | – | – | – | – | – |
| Ac-LDEVD-pNA | – | – | 50 | 146 | 56 | 0.068±0.01 | 118 | 20 | – | – | – |
| Ac-QDEVD-pNA | – | – | – | 85 | 67 | 0.086±0.01 | 148 | 18 | the activity was similar for the tetrapeptide DEVD and the pentapeptide QDEVD | preference for polar P5 in QDEVD | – |
| LEHD | – | – | – | – | – | 0.19 | – | – | – | – | 3 |
